Experimental data published in ChEMBL document CHEMBL4007505 (J Med Chem, 2017).
Activity calls are given as the source filed them. The rule behind the calls is not given here.

How the values were obtained:
[1] = target: T1, Sodium-dependent dopamine transporter (Homo sapiens, UniProt Q01959); test: Enhancing of [3H]WIN35,428 binding to recombinant human DAT expressed in HEK293 cell membranes at 10 uM pre-incubated for 10 mins before radioligand addition and measured 90 mins after radioligand addition by micro beta scintillation counting analysis relative to control
[2] = target: T1, Sodium-dependent dopamine transporter; test: Inhibition of [3H]WIN35,428 binding to recombinant human DAT expressed in HEK293 cell membranes at 10 uM pre-incubated for 10 mins before radioligand addition and measured 90 mins after radioligand addition by micro beta scintillation counting analysis relative to control
Adenosine receptor A3 [3] = target: T2, Adenosine receptor A3 (Homo sapiens, UniProt P0DMS8); test: Displacement of [125I]N6-(4-amino-3-iodobenzyl)adenosine-5'-N-methyluronamide from human A3AR expressed in HEK293T cells pre-incubated for 10 mins before radioligand addition and measured 90 mins after radioligand addition by micro beta scintillation counting analysis relative to control; type: cell-based, HEK-293T
T2 sequence (P0DMS8 whole entry): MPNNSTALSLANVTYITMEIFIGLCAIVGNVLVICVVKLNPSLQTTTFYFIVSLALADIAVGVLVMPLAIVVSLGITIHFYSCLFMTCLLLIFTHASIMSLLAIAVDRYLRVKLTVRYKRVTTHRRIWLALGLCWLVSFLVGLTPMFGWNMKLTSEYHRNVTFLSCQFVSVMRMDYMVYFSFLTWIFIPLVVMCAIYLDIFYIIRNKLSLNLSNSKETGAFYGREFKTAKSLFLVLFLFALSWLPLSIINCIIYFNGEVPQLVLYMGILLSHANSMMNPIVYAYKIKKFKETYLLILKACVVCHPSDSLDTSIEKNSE

[4] = target: T3, Adenosine receptor A3 (Mus musculus) (UniProt Q61618); test: Displacement of [125I]N6-(4-amino-3-iodobenzyl)adenosine-5'-N-methyluronamide from mouse A3AR expressed in HEK293T cells at 10 uM pre-incubated for 10 mins before radioligand addition and measured 90 mins after radioligand addition by micro beta scintillation counting analysis relative to control; type: cell-based
T3 sequence (whole entry): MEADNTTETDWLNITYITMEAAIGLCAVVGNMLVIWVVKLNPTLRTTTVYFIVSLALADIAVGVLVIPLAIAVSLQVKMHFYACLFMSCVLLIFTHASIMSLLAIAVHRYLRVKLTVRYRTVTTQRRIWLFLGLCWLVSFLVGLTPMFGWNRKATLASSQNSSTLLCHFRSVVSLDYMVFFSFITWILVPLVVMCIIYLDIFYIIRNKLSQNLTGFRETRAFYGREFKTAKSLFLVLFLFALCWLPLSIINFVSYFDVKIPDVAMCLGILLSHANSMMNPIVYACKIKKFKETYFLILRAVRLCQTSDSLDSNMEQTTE

[5] = target: T1, Sodium-dependent dopamine transporter; test: Enhancing of [125I]RTI-55 binding to recombinant human DAT expressed in HEK293 cell membranes preincubated for 10 mins followed by radioligand addition measured after 90 mins by micro beta scintillation counting analysis; design: concentration or dose not given beside the values; details: for EC50: read-out: EC50
Summary of the method: (§1)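 Membranes of HEK-293 cells stably expressing hDAT, hNET or hSERT. […] Compound preincubated 10 min at room temperature, then [125I]23 (40-80 pM final) or [3H]26 (1-3 nM for DAT and NET, 10-13 nM for SERT) added. Incubated 90 min at room temperature in the dark, then filtered. EC50 or Ki; mean ± SEM.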

[6] = target: T1, Sodium-dependent dopamine transporter; test: Enhancing of [3H]mazindol binding to recombinant human DAT expressed in HEK293 cell membranes preincubated for 10 mins followed by radioligand addition measured after 90 mins by micro beta scintillation counting analysis; design: concentration or dose not given beside the values; details: for EC50: read-out: EC50; summary of the method: as §1
[7] = target: T4, Sodium-dependent noradrenaline transporter (Homo sapiens, UniProt P23975); test: Enhancing of [125I]RTI-55 binding to recombinant human NET expressed in HEK293 cell membranes preincubated for 10 mins followed by radioligand addition measured after 90 mins by micro beta scintillation counting analysis; design: concentration or dose not given beside the values; details: for EC50: read-out: EC50
[8] = target: T1, Sodium-dependent dopamine transporter; test: Inhibition of recombinant human DAT expressed in HEK293 cell […] as reduction in [3H]-DA uptake incubated for 22 mins by micro beta scintillation counting analysis
[9] = target: T4, Sodium-dependent noradrenaline transporter; test: Enhancing of [3H]mazindol binding to recombinant human NET expressed in HEK293 cell membranes preincubated for 10 mins followed by radioligand addition measured after 90 mins by micro beta scintillation counting analysis
[10] = target: T4, Sodium-dependent noradrenaline transporter; test: Inhibition of recombinant human NET expressed in HEK293 […] assessed as reduction in [3H]-norepinephrine uptake incubated for 22 mins by micro beta scintillation counting analysis
[11] = target: T5, Sodium-dependent serotonin transporter (Homo sapiens, UniProt P31645); test: Enhancing of [125I]RTI-55 binding to recombinant human SERT expressed in HEK293 cell membranes preincubated for 10 mins followed by radioligand addition measured after 90 mins by micro beta scintillation counting analysis; details: for EC50: read-out: EC50
[12] = target: Sodium-dependent dopamine transporter (Mus musculus) (UniProt Q61327); test: (§2) Enhancing of [125I]RTI-55 binding to mouse DAT expressed in HEK293 cells preincubated for 10 mins followed by radioligand addition measured after 90 mins by micro beta scintillation counting analysis; type: cell-based
Summary of the method: (§3)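 Membranes preincubated 10 min at room temperature with compound in Krebs-HEPES buffer pH 7.4, then [125I]23 at fixed 45-50 pM for 90 min in the dark, filtered. […] EC50 and % control binding; mean ± SEM.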

[13] = target: T6, Sodium-dependent dopamine transporter (Mus musculus, UniProt Q61327); test: as §2; type: cell-based; summary of the method: as §3
[14] = target: T6, Sodium-dependent dopamine transporter; test: Inhibition of mouse DAT expressed in HEK293 cells assessed as reduction in [3H]-DA uptake; type: cell-based
[15] = target: Adenosine receptor A3 (Homo sapiens) (UniProt P0DMS8); test: Agonist activity at human A3AR assessed as inhibition of cAMP formation at 10 uM relative to adenosine-5'-Nethyluronamide
[16] = target: T5, Sodium-dependent serotonin transporter; test: Enhancing of [3H]mazindol binding to recombinant human SERT expressed in HEK293 cell membranes preincubated for 10 mins followed by radioligand addition measured after 90 mins by micro beta scintillation counting analysis
[17] = target: T1, Sodium-dependent dopamine transporter; test: Enhancing of [3H]WIN35,428 binding to recombinant human DAT expressed in HEK293 cell membranes pre-incubated for 10 mins before radioligand addition and measured 90 mins after radioligand addition by micro beta scintillation counting analysis relative to control
[18] = target: T5, Sodium-dependent serotonin transporter; test: Inhibition of recombinant human SERT expressed in HEK293 cell […] as reduction in [3H]5-HT uptake incubated for 22 mins by micro beta scintillation counting analysis
Target sequence in this assay (P31645 whole entry): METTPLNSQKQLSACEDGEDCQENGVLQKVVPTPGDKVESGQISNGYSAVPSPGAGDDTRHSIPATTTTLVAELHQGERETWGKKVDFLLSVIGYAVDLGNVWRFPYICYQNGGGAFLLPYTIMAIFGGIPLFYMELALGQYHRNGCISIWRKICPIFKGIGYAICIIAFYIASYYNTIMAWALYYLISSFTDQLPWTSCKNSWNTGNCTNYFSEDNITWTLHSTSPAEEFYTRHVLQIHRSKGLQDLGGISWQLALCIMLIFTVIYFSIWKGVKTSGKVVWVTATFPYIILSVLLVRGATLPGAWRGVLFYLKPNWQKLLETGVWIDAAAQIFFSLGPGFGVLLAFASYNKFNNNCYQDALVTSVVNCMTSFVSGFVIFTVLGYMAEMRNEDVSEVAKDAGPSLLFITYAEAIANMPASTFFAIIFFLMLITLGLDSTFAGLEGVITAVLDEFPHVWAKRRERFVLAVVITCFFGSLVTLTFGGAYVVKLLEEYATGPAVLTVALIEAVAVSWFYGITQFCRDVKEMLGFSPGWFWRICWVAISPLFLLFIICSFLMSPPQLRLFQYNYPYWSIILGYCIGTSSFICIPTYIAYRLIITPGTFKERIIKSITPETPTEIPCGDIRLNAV

Adenosine receptor A3 [19] = target: T7, Adenosine receptor A3 (Mus musculus, UniProt Q61618); test: Displacement of [125I]N6-(4-amino-3-iodobenzyl)adenosine-5'-N-methyluronamide from mouse A3AR expressed in HEK293T cells pre-incubated for 10 mins before radioligand addition and measured 90 mins after radioligand addition by micro beta scintillation counting analysis relative to control; type: cell-based
T7 sequence (Q61618 whole entry): T3 sequence (whole entry)

T1 sequence (Q01959 whole entry): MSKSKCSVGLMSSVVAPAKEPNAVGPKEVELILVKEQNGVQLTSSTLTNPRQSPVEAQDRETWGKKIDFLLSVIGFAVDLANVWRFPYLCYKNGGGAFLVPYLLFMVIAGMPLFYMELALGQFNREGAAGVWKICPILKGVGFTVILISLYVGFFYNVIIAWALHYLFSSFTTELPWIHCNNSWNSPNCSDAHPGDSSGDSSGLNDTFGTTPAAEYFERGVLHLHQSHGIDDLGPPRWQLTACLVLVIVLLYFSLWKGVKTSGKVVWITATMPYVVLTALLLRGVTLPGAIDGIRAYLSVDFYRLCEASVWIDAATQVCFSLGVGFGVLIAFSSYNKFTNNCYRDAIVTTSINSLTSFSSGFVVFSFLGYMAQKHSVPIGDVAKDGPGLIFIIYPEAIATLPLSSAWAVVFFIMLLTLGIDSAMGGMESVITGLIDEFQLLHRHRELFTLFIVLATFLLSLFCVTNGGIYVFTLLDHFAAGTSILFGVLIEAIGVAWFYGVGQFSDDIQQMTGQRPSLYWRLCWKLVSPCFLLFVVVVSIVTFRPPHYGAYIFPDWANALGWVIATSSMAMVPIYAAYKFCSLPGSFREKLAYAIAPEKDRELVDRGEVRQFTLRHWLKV
T4 sequence (P23975 whole entry): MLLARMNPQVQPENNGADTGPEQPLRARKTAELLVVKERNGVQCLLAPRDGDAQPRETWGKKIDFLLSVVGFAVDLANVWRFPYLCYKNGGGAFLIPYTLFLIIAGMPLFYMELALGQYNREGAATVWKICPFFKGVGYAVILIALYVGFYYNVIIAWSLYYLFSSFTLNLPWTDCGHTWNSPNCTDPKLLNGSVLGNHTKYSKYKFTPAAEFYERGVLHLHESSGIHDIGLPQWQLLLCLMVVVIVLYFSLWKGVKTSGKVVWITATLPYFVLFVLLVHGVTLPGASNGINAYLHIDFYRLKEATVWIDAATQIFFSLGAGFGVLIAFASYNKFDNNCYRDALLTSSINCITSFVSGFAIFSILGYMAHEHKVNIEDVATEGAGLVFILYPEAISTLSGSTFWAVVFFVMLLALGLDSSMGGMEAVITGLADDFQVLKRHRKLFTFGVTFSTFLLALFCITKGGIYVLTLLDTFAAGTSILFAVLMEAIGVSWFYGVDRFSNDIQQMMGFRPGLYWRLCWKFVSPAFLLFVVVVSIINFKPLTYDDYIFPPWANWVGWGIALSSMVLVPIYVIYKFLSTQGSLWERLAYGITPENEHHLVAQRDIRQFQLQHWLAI
T6 sequence (Q61327 whole entry): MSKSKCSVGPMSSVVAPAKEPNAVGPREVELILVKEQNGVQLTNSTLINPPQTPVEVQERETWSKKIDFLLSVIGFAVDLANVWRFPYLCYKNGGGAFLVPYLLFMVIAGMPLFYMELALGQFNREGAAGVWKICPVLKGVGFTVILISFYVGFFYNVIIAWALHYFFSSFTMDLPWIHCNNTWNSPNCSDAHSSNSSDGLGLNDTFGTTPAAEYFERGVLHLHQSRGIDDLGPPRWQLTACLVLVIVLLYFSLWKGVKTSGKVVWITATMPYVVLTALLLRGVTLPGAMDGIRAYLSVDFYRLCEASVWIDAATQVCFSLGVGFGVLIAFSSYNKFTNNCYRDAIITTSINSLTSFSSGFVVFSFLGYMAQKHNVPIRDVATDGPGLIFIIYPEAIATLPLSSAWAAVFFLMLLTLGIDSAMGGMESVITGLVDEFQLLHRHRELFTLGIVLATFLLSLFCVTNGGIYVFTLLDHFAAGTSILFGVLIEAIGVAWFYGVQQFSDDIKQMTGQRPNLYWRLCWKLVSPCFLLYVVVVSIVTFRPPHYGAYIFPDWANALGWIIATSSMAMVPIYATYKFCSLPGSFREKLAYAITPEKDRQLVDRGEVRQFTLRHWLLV
Sodium-dependent dopamine transporter (Mus musculus), sequence (Q61327 whole entry): as above

Row | SMILES | Activity [1] | inhibition [2] | Ki (Adenosine receptor A3 [3]) [nM] | inhibition [4] [%] | Activity [5] [%] | EC50 [5] [nM] | Activity [6] [%] | EC50 [6] [nM] | Activity [7] [%] | IC50 [8] [nM] | Activity [9] | Activity [11] | also measured
1 | CNc1nc(C#Cc2ccc(Cl)s2)nc2c1ncn2[C@H]1[C@H](O)[C@H](O)[C@]2(C(=O)OC)C[C@H]12 | 352% | inactive | 5.38 | 36 | 458 | 35 | 540 | 124 | 375 | 127 | inactive | inactive | EC50 [7]: 310 nM; IC50 [10]: 3380 nM; Emax [12]: 1440%; EC50 [13]: 810 nM; IC50 [14]: 940 nM; Efficacy [15]: 11.6%
2 | CNc1nc(C#Cc2ccc(Cl)s2)nc2c1ncn2[C@H]1[C@H](O)[C@H](O)[C@]2(C(=O)OCCC3CCCCC3)C[C@H]12 | inactive | – | 770 | 5 | – | – | – | – | – | – | – | – | –
3 | CCCCOC(=O)[C@@]12C[C@@H]1[C@@H](n1cnc3c(NC)nc(C#Cc4ccc(Cl)s4)nc31)[C@H](O)[C@@H]2O | 285% | inactive | 17.5 | 54 | – | – | – | – | – | – | – | – | EC50 [17]: 1200 nM
4 | CNC(=O)[C@@]12C[C@@H]1[C@@H](n1cnc3c(NC)nc(C#Cc4ccc(F)c(F)c4)nc31)[C@H](O)[C@@H]2O | – | – | – | – | 690 | 70 | 438 | 128 | 371 | 92 | inactive | inactive | EC50 [11]: > 10000 nM; Activity [16]: inactive; EC50 [16]: > 10000 nM; IC50 [18]: > 10000 nM

Second part, led by results:

Row | Activity [1] | inhibition [2] | Ki (Adenosine receptor A3 [3]) [nM] | inhibition [4] [%] | SMILES | Activity [5] [%] | EC50 [5] [nM] | Activity [6] [%] | EC50 [6] [nM] | Activity [7] [%] | IC50 [8] [nM] | Activity [9] | Activity [11] | also measured
5 | inactive | – | – | – | CCNc1cc(C#Cc2ccc(Cl)s2)nc2c1ncn2[C@H]1[C@H](O)[C@H](O)[C@]2(C(=O)NC)C[C@H]12 | – | – | – | – | – | – | – | – | –
6 | 539% | inactive | 14.5 | 45 | CCOC(=O)[C@@]12C[C@@H]1[C@@H](n1cnc3c(NC)nc(C#Cc4ccc(Cl)s4)nc31)[C@H](O)[C@@H]2O | 434 | 34 | 455 | 267 | 365 | 107 | inactive | inactive | EC50 [7]: 490 nM; IC50 [10]: 3980 nM; EC50 [11]: > 10000 nM; EC50 [16]: > 10000 nM; Emax [12]: 1560%; EC50 [13]: 1070 nM; IC50 [14]: 1170 nM
7 | 196% | inactive | 24.4 | 32 | CNc1nc(C#Cc2ccc(Cl)s2)nc2c1ncn2[C@H]1[C@H](O)[C@H](O)[C@]2(C(=O)OCCC(C)C)C[C@H]12 | – | – | – | – | – | – | – | – | –
8 | 430% | inactive | 6.42 | – | CCOC(=O)[C@@]12C[C@@H]1[C@@H](n1cnc3c(NC)nc(C#Cc4ccc(Br)s4)nc31)[C@H](O)[C@@H]2O | – | – | – | – | – | – | – | – | Ki (Adenosine receptor A3 [19]): 1800 nM; EC50 [17]: 400 nM
